Assay results taken from ChEMBL document CHEMBL3414463, “Discovery of potent and selective 8-fluorotriazolopyridine c-Met inhibitors” (J Med Chem, 2015).

Legend:
[1] = AUC (0 to infinity) in Sprague-Dawley rat at 0.25 mg/kg, iv; format: ADME, organism-based, Plasma; design: dose 0.25 mg/kg, route intravenous, time infinity; settings: Sprague-Dawley, plasma
[2] = Half life in Sprague-Dawley rat at 0.25 mg/kg, iv; format: ADME, organism-based; design: dose 0.25 mg/kg, route intravenous; settings: in vivo
[3] = Volume of distribution at steady state in Sprague-Dawley rat at 0.25 mg/kg, iv; format: ADME, organism-based; design: dose 0.25 mg/kg, route intravenous; settings: in vivo, read-out: Vdss
Outline: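 Male Sprague-Dawley rats were given a single IV dose of 0.25 mg/kg. The vehicle was DMSO, or for some compounds 20% (w/v) hydroxypropyl β-cyclodextrin in water adjusted to pH 3.5 with MSA. NC marks cases where the terminal disposition rate constant could not be characterized for lack of slope.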

[4] = molecular target: T1, Hepatocyte growth factor receptor (Homo sapiens, UniProt P08581); test: Inhibition of recombinant c-Met kinase domain (unknown origin) incubated for 30 mins using gastrin peptide substrate by HTRF assay
[5] = molecular target: T1, Hepatocyte growth factor receptor; test: Inhibition of HGF-stimulated c-Met autophosphorylation in serum starved human PC3 cells pre-incubated for 1 hr followed by human recombinant HGF stimulation for 10 mins by quantitative electrochemiluminescence immunoassay; format: cell-based, PC-3
Outline: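 Serum-starved PC-3 cells (plated in high-glucose DMEM/10% FBS, then 16 h in low-glucose DMEM with 0.1% BSA) were treated with a 10-point inhibitor dilution for 1 h at 37 °C. Cells were then stimulated with 200 ng/mL recombinant human HGF for 10 min and lysed. Phospho-c-Met was captured with biotinylated anti-c-Met and 4G10 by electrochemiluminescence. IC50, n ≥ 2.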

[6] = Clearance in Sprague-Dawley rat at 0.25 mg/kg, iv; format: ADME, organism-based; design: dose 0.25 mg/kg, route intravenous; settings: Sprague-Dawley, in vivo
[7] = Oral bioavailability in Sprague-Dawley rat at 2 mg/kg; format: ADME, organism-based; settings: in vivo
Outline: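 Male Sprague-Dawley rats given 2.0 mg/kg orally in 2% (w/v) hydroxypropylmethylcellulose, 1% (w/v) Tween 80 in water, pH 2.2 (adjusted with HCl or MSA). Some inhibitors instead used 10% (v/v) dimethylacetamide in the same vehicle.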

Cytochrome P450 3A4 = Cytochrome P450 3A4 (Homo sapiens, UniProt P08684); test: Inhibition of CYP3A4 (unknown origin); format: ADME
Cytochrome P450 2D6 = Cytochrome P450 2D6 (Homo sapiens, UniProt P10635); test: Inhibition of CYP2D6 (unknown origin); format: ADME
Sequence of Cytochrome P450 2D6 (P10635 whole entry): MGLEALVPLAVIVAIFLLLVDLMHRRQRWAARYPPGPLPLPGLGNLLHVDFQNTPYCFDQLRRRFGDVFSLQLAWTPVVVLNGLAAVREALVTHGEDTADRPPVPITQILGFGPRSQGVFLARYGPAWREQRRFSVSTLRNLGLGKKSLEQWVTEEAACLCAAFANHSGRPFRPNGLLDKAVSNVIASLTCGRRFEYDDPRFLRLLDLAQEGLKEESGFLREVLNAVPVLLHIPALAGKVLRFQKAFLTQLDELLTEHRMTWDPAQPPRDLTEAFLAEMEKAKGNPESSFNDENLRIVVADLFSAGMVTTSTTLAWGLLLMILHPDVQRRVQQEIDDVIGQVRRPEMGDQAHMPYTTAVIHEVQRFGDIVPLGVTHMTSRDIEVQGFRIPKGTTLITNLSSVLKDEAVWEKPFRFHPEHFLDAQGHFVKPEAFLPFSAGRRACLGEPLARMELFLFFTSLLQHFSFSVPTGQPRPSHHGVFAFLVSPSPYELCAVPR

Sequence of Cytochrome P450 3A4 (P08684 whole entry): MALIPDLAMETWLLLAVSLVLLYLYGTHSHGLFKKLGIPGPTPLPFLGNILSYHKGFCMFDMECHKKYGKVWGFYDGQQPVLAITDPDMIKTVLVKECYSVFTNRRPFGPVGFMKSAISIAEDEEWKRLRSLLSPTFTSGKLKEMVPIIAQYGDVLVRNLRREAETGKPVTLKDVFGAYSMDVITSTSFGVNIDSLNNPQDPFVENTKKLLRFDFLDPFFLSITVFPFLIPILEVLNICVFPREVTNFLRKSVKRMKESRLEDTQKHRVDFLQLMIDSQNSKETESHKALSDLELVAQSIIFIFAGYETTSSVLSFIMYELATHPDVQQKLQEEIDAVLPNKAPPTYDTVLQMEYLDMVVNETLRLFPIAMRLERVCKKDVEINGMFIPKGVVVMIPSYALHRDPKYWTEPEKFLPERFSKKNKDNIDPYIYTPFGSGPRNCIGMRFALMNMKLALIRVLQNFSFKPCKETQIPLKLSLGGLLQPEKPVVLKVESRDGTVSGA
T1 sequence (P08581 whole entry, the tested form may be a part): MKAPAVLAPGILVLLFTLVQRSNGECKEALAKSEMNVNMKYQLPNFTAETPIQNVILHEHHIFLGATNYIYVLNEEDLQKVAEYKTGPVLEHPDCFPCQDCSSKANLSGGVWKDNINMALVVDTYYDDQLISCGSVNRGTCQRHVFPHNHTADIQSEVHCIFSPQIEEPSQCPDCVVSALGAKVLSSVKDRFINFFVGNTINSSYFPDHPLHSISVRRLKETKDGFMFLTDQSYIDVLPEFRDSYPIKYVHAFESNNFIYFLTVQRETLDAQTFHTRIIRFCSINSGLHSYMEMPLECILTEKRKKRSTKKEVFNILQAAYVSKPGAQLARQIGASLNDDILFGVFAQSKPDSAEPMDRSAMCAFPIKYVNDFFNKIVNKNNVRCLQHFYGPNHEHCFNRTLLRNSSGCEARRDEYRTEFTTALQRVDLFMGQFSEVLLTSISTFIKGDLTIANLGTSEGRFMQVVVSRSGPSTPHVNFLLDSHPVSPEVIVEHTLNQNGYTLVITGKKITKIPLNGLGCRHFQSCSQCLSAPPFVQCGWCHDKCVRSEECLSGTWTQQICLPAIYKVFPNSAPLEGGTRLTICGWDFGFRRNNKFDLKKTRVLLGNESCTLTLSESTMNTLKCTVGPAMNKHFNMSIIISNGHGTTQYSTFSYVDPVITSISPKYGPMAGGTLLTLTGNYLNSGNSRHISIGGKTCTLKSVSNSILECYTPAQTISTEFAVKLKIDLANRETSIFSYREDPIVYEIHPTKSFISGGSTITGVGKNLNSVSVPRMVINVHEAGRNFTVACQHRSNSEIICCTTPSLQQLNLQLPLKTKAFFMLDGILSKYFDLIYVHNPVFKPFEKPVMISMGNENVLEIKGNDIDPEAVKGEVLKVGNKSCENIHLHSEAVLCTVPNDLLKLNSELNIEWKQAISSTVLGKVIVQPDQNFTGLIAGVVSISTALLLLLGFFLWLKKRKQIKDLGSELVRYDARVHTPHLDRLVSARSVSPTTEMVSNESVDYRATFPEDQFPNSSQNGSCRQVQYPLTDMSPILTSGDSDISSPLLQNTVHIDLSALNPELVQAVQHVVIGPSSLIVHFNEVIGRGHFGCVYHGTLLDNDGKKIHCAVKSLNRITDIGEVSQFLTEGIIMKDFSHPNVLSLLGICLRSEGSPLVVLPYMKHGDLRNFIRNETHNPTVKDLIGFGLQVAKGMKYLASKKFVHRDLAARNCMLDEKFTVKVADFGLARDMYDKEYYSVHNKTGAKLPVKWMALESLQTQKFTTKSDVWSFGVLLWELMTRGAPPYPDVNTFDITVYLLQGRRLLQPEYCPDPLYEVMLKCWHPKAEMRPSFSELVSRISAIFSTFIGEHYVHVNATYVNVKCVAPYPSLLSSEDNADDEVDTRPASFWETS

AUC(0-inf) [1] [µM·h]	half-life [2] [h]	Vd [3] [L/kg]	IC50 [4] [nM]	IC50 [5] [nM]	clearance [6] [mL/min/kg]	bioavailability [7] [%]	inhibition (INH) (Cytochrome P450 3A4)	inhibition (INH) (Cytochrome P450 2D6)	Compound
0.37	0.72	1.07	5	6	30.2	27			Cc1cc(-c2cc(F)c3nnc([C@](C)(F)c4ccc5ncccc5c4)n3c2)sn1
			31						COc1ccc2c(OCc3nnc4ccc(-c5ccccc5)cn34)ccnc2c1
			7						COc1ccc2c(OCc3nnc4c(F)cc(-c5ccccc5)cn34)ccnc2c1
			210						c1ccc(-c2ccc3nnc(Cc4ccc5ncccc5c4)n3c2)cc1
			60						Fc1cc(-c2ccccc2)cn2c(Cc3ccc4ncccc4c3)nnc12
			23						Fc1cc(-c2ccccc2)cn2c(C(F)(F)c3ccc4ncccc4c3)nnc12
			12	32			Not Active	Not Active	Fc1cc(-c2ccccn2)cn2c(C(F)(F)c3ccc4ncccc4c3)nnc12
18.5	2.5	0.13	9	9	0.667	62	Not Active	Not Active	Cc1cc(-c2cc(F)c3nnc(C(F)(F)c4ccc5ncccc5c4)n3c2)on1
			11	35			Not Active	Not Active	Cc1ncc(-c2cc(F)c3nnc(C(F)(F)c4ccc5ncccc5c4)n3c2)s1
0.38	0.3	0.39	4	7	27.8	110	Not Active	Not Active	Fc1cc(-c2cscn2)cn2c(C(F)(F)c3ccc4ncccc4c3)nnc12
44.4	6.6	0.13	22	15	0.167	110	Not Active	Not Active	Cn1cc(-c2cc(F)c3nnc(C(F)(F)c4ccc5ncccc5c4)n3c2)cn1
42.6	4.4	0.09	24	25	0.167	40	Not Active	Not Active	Fc1cc(-c2cnn(C3CC3)c2)cn2c(C(F)(F)c3ccc4ncccc4c3)nnc12
			18						Cn1cc(-c2cc(F)c3nnc(Cc4ccc5ncccc5c4)n3c2)cn1
			11						COc1cnc2ccc(Cc3nnc4c(F)cc(-c5cnn(C)c5)cn34)cc2c1
			51						Cn1cc(-c2cc(F)c3nnc(Cc4ccc5ncc(O)cc5c4)n3c2)cn1
			182						Cn1cc(-c2cc(F)c3nnc(Cc4ccc5nccnc5c4)n3c2)cn1
			67						CC(=O)Nc1nc2ccc(Cc3nnc4c(F)cc(-c5cnn(C)c5)cn34)cc2s1
			52						Cn1cc(-c2cc(F)c3nnc(Cc4ccc5nc(N)sc5c4)n3c2)cn1
